ChEMBL document CHEMBL5620402, “Development of submicromolar 17β-HSD10 inhibitors and their in vitro and in vivo evaluation” (Eur J Med Chem, 2023)
Blank lines part the entries; values can stand above or below the molecule they belong to. Activity calls are given as the source filed them. The calls are words filed in the database; no cut-off is given here.

Experiments:
[1] = biological target: T1, 3-hydroxyacyl-CoA dehydrogenase type-2 (Homo sapiens) (UniProt Q99714); assay: Binding affinity to 17beta-HSD10 (unknown origin) assessed as increase in denaturation temperature by differential scanning fluorimetry (DSF) assay; details: dose 25-50 µM
T1 sequence (whole entry): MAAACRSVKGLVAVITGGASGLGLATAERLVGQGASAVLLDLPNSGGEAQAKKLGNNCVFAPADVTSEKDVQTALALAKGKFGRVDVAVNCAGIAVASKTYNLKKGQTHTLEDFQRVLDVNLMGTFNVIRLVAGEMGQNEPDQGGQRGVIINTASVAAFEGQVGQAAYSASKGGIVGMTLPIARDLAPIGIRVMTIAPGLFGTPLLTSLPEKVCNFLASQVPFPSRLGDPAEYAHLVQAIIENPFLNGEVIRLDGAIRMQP
How it was run: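 Thermal shift assay with 1.43 μM 17β-HSD10 in 100 mM potassium phosphate pH 8.0 with SYPRO Orange (1:1000). Compounds were tested at 25 and 50 μmol/L. Fluorescence (Ex/Em 490/575) was recorded over 25–90 °C at 1 °C/min and Tm taken from melting curves. Triplicate; mean ± SD.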

[2] = AUC (0 to 1440 mins) in male albino Wistar rat plasma at 0.013 mg/kg, iv measured upto 1440 mins by HPLC-MS analysis; type: ADME, organism-based; details: in vivo, 24 h
How it was run: (§1)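 Single tail-vein injection into male wild-type rats, 0.1 mL per 100 g body weight. Solutions were 20 or 25 μM in saline with 3% DMSO, giving 0.013 or 0.018 mg/kg. Rats were exsanguinated at 5–1440 min (9 time-points, 3 per point). Plasma and brain levels were measured by HPLC-MS. Parameters came from non-compartmental analysis; values are mean ± SE of three.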

[3] = test system: SH-SY5Y; assay: Reduction in dehydrogenase activity in human SH-SY5Y cells at 100 uM measured after 4 to 24 hrs by […] assay; type: functional, cell-based; details: time 4-24 hrs
How it was run: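 SH-SY5Y cells (passages 14–18) in DMEM/F12 with 15% FBS were exposed to compound (0.1–100 μM) for 4 and 24 h. WST-1 reagent was added and the absorbance change at 440 nm was read over 0–1 h. Results are % of control cells, mean ± SD, triplicate of ≥3 experiments.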

[4] = Tmax in male albino Wistar rat plasma at 0.013 mg/kg, iv measured upto 1440 mins by HPLC-MS analysis; type: ADME, organism-based; how it was run: as §1
[5] = AUC (0 to 1440 mins) in male albino Wistar rat brain at 0.013 mg/kg, iv measured upto 1440 mins by HPLC-MS analysis; type: ADME, organism-based; details: in vivo, 24 h; how it was run: as §1
[6] = Cmax in male albino Wistar rat brain at 0.013 mg/kg, iv measured upto 1440 mins by HPLC-MS analysis; type: ADME, organism-based; how it was run: as §1
[7] = Tmax in male albino Wistar rat plasma at 60 mg/kg, po measured upto 1440 mins by HPLC-MS analysis; type: ADME, organism-based
How it was run: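 Single oral gavage of a 16 mM solution (blunt needle via oesophagus into stomach) to male wild-type rats, in 10% NMP, 25% Kolliphor EL and 65% saline. Three animals were killed at each of 15 time points from 5 to 1440 min and exsanguinated. Plasma levels were measured by HPLC-MS. Non-compartmental analysis gave mean ± SE of three.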

[8] = MRT in male albino Wistar rat plasma at 0.013 mg/kg, iv measured upto 1440 mins by HPLC-MS analysis; type: ADME, organism-based; how it was run: as §1
[9] = AUC (0 to 1440 mins) in male albino Wistar rat plasma at 60 mg/kg, po measured upto 1440 mins by HPLC-MS analysis; type: ADME, organism-based; details: in vivo, 24 h
How it was run: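 Oral gavage via blunt needle into the stomach of male wild-type rats. Dose was 60 mg/kg from a 16 mM solution in 10% NMP, 25% Kolliphor EL and 65% saline. Rats were sacrificed at 15 time-points from 5 to 1440 min, 3 per point. Plasma and brain were analysed by HPLC-MS with non-compartmental analysis; values are mean ± SE of three.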

[10] = Cmax in male albino Wistar rat plasma at 0.013 mg/kg, iv measured upto 1440 mins by HPLC-MS analysis; type: ADME, organism-based; how it was run: as §1
[11] = test system: SH-SY5Y; assay: Reduction in glutathione level in human SH-SY5Y cells at 100 uM measured after 24 hrs by monochlorobimane assay; type: functional, cell-based
How it was run: (§2)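 SH-SY5Y cells (passages 14–18) in DMEM/F12 with 15% FBS were exposed to compound (0.1–100 μM) for 4 or 24 h. Monochlorobimane was then added to a final 40 μmol/L, and fluorescence (394/490 nm) was followed for 10 min. GSH is the slope as % of control, mean ± SD, triplicate of ≥3 experiments.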

[12] = Tmax in male albino Wistar rat brain at 0.013 mg/kg, iv measured upto 1440 mins by HPLC-MS analysis; type: ADME, organism-based; how it was run: as §1
[13] = Apparent volume of distribution in male albino Wistar rat plasma at 0.013 mg/kg, iv measured upto 1440 mins by HPLC-MS analysis; type: ADME, organism-based; details: read-out: Vz; how it was run: as §1
[14] = test system: SH-SY5Y; assay: Reduction in glutathione level in human SH-SY5Y cells at 100 uM measured after 4 hrs by monochlorobimane assay; type: functional, cell-based; how it was run: as §2
[15] = Half life in male albino Wistar rat plasma at 0.013 mg/kg, iv measured upto 1440 mins by HPLC-MS analysis; type: ADME, organism-based; how it was run: as §1
[16] = Tmax in male albino Wistar rat brain at 0.018 mg/kg, iv measured upto 1440 mins by HPLC-MS analysis; type: ADME, organism-based; how it was run: as §1
[17] = Half life in male albino Wistar rat plasma at 0.018 mg/kg, iv measured upto 1440 mins by HPLC-MS analysis; type: ADME, organism-based; how it was run: as §1
[18] = Apparent volume of distribution in male albino Wistar rat plasma at 0.018 mg/kg, iv measured upto 1440 mins by HPLC-MS analysis; type: ADME, organism-based; details: read-out: Vz; how it was run: as §1
[19] = Permeability coefficient in male albino Wistar rat assessed as ratio of brain AUC to plasma AUC at 0.018 mg/kg, iv measured upto 1440 mins by HPLC-MS analysis; type: ADME, organism-based; how it was run: as §1
[20] = AUC (0 to 1440 mins) in male albino Wistar rat brain at 0.018 mg/kg, iv measured upto 1440 mins by HPLC-MS analysis; type: ADME, organism-based; details: in vivo, 24 h; how it was run: as §1
[21] = AUC (0 to 1440 mins) in male albino Wistar rat plasma at 0.018 mg/kg, iv measured upto 1440 mins by HPLC-MS analysis; type: ADME, organism-based; details: in vivo, 24 h; how it was run: as §1
[22] = MRT in male albino Wistar rat plasma at 0.018 mg/kg, iv measured upto 1440 mins by HPLC-MS analysis; type: ADME, organism-based; how it was run: as §1
[23] = Cmax in male albino Wistar rat plasma at 0.018 mg/kg, iv measured upto 1440 mins by HPLC-MS analysis; type: ADME, organism-based; how it was run: as §1
[24] = Tmax in male albino Wistar rat plasma at 0.018 mg/kg, iv measured upto 1440 mins by HPLC-MS analysis; type: ADME, organism-based
How it was run: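 Single tail-vein injection in male wild-type rats of a 25 μM dosing solution in saline with 3% DMSO, given at 0.1 mL per 100 g body weight. Three animals were killed at each of 5, 15, 30, 60, 90, 180, 240, 360 and 1440 min and exsanguinated. Plasma levels were measured by HPLC-MS. Parameters came from non-compartmental analysis, reported as mean ± SE of three.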

Activity [1]: Dose-Dependent Effect
AUC [2]: 5832 pmol·min
Tmax [4]: 5 min
AUC [5]: 3299 pmol·min
Cmax [6]: 0.0126 nM
Tmax [7]: 35 min
MRT [8]: 24.5 min
AUC [9]: 1431047 pmol·min
Cmax [10]: 0.389 nM
Tmax [12]: 956 min
Vd [13]: 147 L/kg
half-life [15]: 15.8 min
SMILES: CC(=O)Nc1ccc2nc(NC(=O)Nc3ccc(O)c(Cl)c3)sc2c1
inhibition [3]: Active
inhibition [11]: inactive
inhibition [14]: Active

Activity [1]: Dose-Dependent Effect
Tmax [16]: 90 min
half-life [17]: 29.4 min
Vd [18]: 135 L/kg
Kp at 24 h [19]: 0.002
AUC [20]: 34 pmol·min
Tmax [7]: 25 min
AUC [21]: 18961 pmol·min
AUC [9]: 212993 pmol·min
MRT [22]: 15.7 min
Cmax [23]: 1.54 nM
Tmax [24]: 5 min
SMILES: O=C(Nc1ccc(O)c(Cl)c1)Nc1nc2ccc(C(=O)O)cc2s1
